Compound activity from PubChem.
SENP6 block – SENP6 protease inhibition; Recombinant SENP6 catalytic domain, aminoluciferin luminescence; 1.8% of 330,000 active; Q9GZR1; AID 2599; inhibition, % at 10 µM;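 active = inhibition above about 50% at the single tested dose, limit read from the data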;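 also: plate controls were DMSO wells with enzyme for no effect and DMSO wells lacking enzyme for full effect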
Platelet DG rel – modulates dense granule release in human platelets; AID 1663; 0.22% of 300,000 active; human platelet-rich plasma, SFLLRN dense granule ATP release, luminescence; inhibition, %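 (compounds screened at 7.5 µM in platelet-rich plasma)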;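 active = mean replicate score, as percent of positive control, at or above 50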
SENP7 inh – SENP7 protease inhibition; Q9BQF6; recombinant SENP7, Z-RLRGG-aminoluciferin luminescence, 40 min; inhibition, % at 5 µM; 1.5% of 330,000 active;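 active = inhibition above about 50% at the single test dose, limit read from the data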;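 also: plate controls were DMSO with enzyme for no effect and no enzyme buffer wells for full effect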
Target sequence (Q9BQF6 706-1050 limits assumed): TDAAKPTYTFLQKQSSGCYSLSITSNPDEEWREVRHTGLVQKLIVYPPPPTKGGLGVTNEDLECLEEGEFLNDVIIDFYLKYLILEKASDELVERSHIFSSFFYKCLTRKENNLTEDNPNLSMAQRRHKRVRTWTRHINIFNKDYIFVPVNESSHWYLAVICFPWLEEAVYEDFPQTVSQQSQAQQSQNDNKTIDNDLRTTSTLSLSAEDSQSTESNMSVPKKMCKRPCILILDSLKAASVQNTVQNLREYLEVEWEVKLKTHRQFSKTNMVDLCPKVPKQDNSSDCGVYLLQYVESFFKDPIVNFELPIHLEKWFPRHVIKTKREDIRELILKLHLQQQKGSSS
SENP1 FRET inh – SENP1 (human) catalytic domain inhibition; recombinant SENP1 catalytic domain, CyPet-SUMO1-YPet FRET cleavage; inhibition, % at 10 µM; 0.21% of 360,000 active;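 active = inhibition at least 30% at 10 µM, raw YFP signal under a set limit, fluorescence ratio 0.5 to 1.5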;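 also: 0% = enzyme with DMSO and 100% = no enzyme wells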
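Assay system – human recombinant His6-tagged SENP1 catalytic domain enzyme · Input – SENP1 enzyme, 20 pM final · Buffer or medium – Tris pH 8 buffer plus EDTA, NaCl, BME, BSA, NP40, catalase · Schedule – 50 min reaction at room temperature · Technique – FRET read of cyan and yellow fluorescence · Control set – no-enzyme wells low, DMSO-plus-enzyme wells high control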
SENP8 block-1 – SENP8 protease inhibition | purified SENP8, Z-RLRGG-aminoluciferin cleavage, luminescence | inhibition, % at 10 µM | Q96LD8 | 1.2% of 330,000 active; in the data active = inhibition above about 50%
Target sequence (Q96LD8 whole entry, looked up): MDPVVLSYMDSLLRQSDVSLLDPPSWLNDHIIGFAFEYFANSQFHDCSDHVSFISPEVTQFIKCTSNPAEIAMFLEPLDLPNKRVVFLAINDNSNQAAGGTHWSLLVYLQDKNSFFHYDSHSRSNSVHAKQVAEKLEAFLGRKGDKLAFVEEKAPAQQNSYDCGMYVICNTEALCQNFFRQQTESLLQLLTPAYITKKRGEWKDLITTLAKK
SENP8 block-2 – blocks human SENP8 cleavage of Nedd8 substrate; recombinant SENP8, Nedd8 substrate fluorescence; Q96LD8; inhibition, % at 20 µM; 0.64% of 360,000 active; in the data active = inhibition mostly above about 40%, no sharp cut-off; inactive = mostly below about 27%
* = called active by the depositor; i = inactive; x = no result shown. Shown are actives, neighbours in structure and some others; about 2.6% of the full set was active somewhere.

SMILES	SENP6 block	Platelet DG rel	SENP7 inh	SENP1 FRET inh	SENP8 block-1	SENP8 block-2
CN1C(=O)/C(=C/c2ccc(-c3ccccc3[N+](=O)[O-])o2)SC1=Nc1ccc(Cl)c(C(=O)O)c1	x	9.8	x	3.1	x	41.7*
Cc1cc(C(=O)Nc2ccncc2)c(C)o1	x	x	x	-1.1	x	14.4
CCN(CC(=O)NC1CC1)S(=O)(=O)c1ccc(OC)cc1	0.6	-2.6	-6.7	-0.2	-0.8	2.5
O=[N+]([O-])c1cc(Cl)c2cccnc2c1O	0.9	1.8	5.7	3.9	0.2	29.9
Cc1ccccc1C(=O)Nc1sc2c(c1C(=O)O)CCC2	70.2*	-4.0	-8.0	1.7	56.7*	-56.2
CCOC(=O)C1=C(COC(=O)c2sccc2C)NC(=O)NC1C (stereo not drawn)	-11.0	x	3.5	-0.3	-6.8	13.1
N/C(=N\OC(=O)c1cccc(Br)c1)c1ccccn1	96.0*	-7.9	98.4*	0.5	86.5*	2.9
COc1ccc(C)cc1Nc1n[n+](-c2ccccc2)c(-c2cc([N+](=O)[O-])cc(OC)c2O)s1	-0.1	5.8	-4.2	43.3*	-11.4	11.7
CCOC(=O)N1CCC(N2C(=O)c3ccc(C(=O)Nc4ccc(OC)c(OC)c4)cc3C2=O)CC1	14.5	-5.3	-2.6	1.8	5.4	12.8*
Cc1ccc([C@@H]2CC=C(C(=O)O)[C@H](c3ccccc3F)N2S(=O)(=O)c2ccccc2C)cc1	17.0	x	7.9	0.2	-0.8	5.7
C=CCSc1nnc(NC(=O)C23CC4CC(CC(NC(C)=O)(C4)C2)C3)s1	2.1	0.4	-2.0	-2.2	5.8	2.0
O=C(C=C=Nc1ccccc1)C(=O)N=C=Cc1ccccc1	-7.6	52.9*	-7.4	1.0	-8.5	-5.4
Cc1ccc(-c2cnc(-c3ccncc3)o2)cc1	20.4	2.0	9.9	-0.4	2.4	-266.3
Cc1ccc(NCCN(C)C)c2c(=O)c3cc(O)ccc3sc12	x	x	x	37.2*	x	27.3
O=C(NC1=NCCS1)c1cc(Cl)ccc1Cl	-6.1	-1.3	1.0	0.9	-4.9	15.4
CCOC(=O)c1sc(NC(=O)c2ccc(OC(C)=O)cc2)nc1C	98.0*	x	99.1*	-0.1	68.2*	-52.9
O=C(O)c1cccc(-c2csc(C(O)c3ccccc3)n2)c1 (stereo not drawn)	x	x	x	3.5	x	-1.2
COCc1cc(C)nc2sc(C(=O)Nc3ccccc3OC)c(N)c12	4.9	9.1	4.5	-27.0	-1.6	-476.9
COc1ccc(NC(=O)c2nc3nc(C)cc(C(F)F)n3n2)cc1OC	3.7	67.8*	3.7	0.1	-1.0	1.7
Oc1cccc2cnccc12	-6.8	-1.9	0.1	2.0	-0.9	7.1
CN(Cc1ccccc1)C(=O)c1cccc(NC(=O)Cc2ccc(NC(=O)C3CCN(C(=O)C4CC4)CC3)cc2)c1	x	x	x	1.8	x	1.4
CCCC[n+]1ccn(C2=C([O-])c3ccccc3C(=O)/C2=N\S(=O)(=O)c2ccccc2)c1	39.2	-1.4	28.4	2.4	29.2	78.4*
Cc1nn(-c2ccccc2)c(N)c1N=Nc1cccc(S(=O)(=O)N2CCOCC2)c1	3.0	16.3	2.0	-0.6	0.7	40.7*
NC(CO)C(=O)NNCc1ccc(O)c(O)c1O (stereo not drawn)	8.9	1.4	16.2	4.6	4.3	44.8*
O=C(N/N=C/c1ccccc1)C(=O)N/N=C/c1ccccc1	-3.2	9.1	-0.1	1.9	6.3	17.3
SMILES	SENP6 block	Platelet DG rel	SENP7 inh	SENP1 FRET inh	SENP8 block-1	SENP8 block-2
CNc1nc(Nc2ccc(Br)cc2)nc(N)c1[N+](=O)[O-]	35.5	0.9	87.7*	5.0	11.7	16.9
CCOC(=O)N1CCC(N2C(=O)c3ccc(C(=O)NCCC(C)C)cc3C2=O)CC1	-17.2	-10.3	2.4	1.9	5.2	10.4
CCc1ccc2c(c1)c(N=NC1=NC(=O)CS1)c(O)n2CC	-32.1	0.2	-0.1	5.1	-7.5	41.7*
c1csc(-c2nc3ccccc3s2)c1	86.3*	-1.0	80.0*	0.3	78.3*	-446.7
O=C(N1CCOCC1)C12OC3CC(CC(C3)O1)O2	x	x	x	-0.5	x	16.4
CN(CC(=O)Nc1ccc(F)cc1)C(=O)CSc1nnc(Cc2ccccc2)o1	-6.3	x	1.7	1.7	-1.1	1.4
COc1cc(S(=O)(=O)Nc2ccc(C)cc2)ccc1N=Cc1c(C)[nH]n(-c2ccccc2)c1=O	4.0	0.9	6.3	7.1	-7.2	45.9*
COc1ccc(-c2coc3c(C(=O)NCc4ccc(C(F)(F)F)cc4)cccc23)c(C)c1	x	x	x	-2.3	x	-10.6
Cc1ccc(NC(=O)CSc2nnc(-c3ccco3)c(-c3ccco3)n2)cc1	-2.3	1.6	15.3	9.0	7.3	27.0
Cc1cccc(C)c1NC(=O)CSc1nnc(-c2ccco2)c(-c2ccco2)n1	8.4	3.4	-5.2	14.0	11.9	60.5*
CCOc1cccc(-c2c(C(=O)N/N=C/c3ccc(C)s3)nnn2-c2nonc2N)c1	-8.1	64.6*	3.3	-2.1	-8.9	-48.6
O=C(NC1CC1)c1ccc(-c2cnc3cccnn23)cc1	x	x	x	-23.4	x	i
Cc1cc(N)ccc1-n1nc2ccccc2n1	-16.6	-9.4	1.9	0.5	-5.0	-413.9
O=c1[nH]c2cc3c(cc2cc1CN(CCc1ccccc1)Cc1nnnn1C1CCCC1)OCCO3	x	49.8*	x	x	x	x
O=C(O)c1cnc2ccccc2n1	3.1	-3.9	-7.3	0.8	-0.4	9.2
NC(=O)c1ccccc1NC(=O)/C=C/c1ccccc1	65.6*	-1.8	40.1	3.2	21.9	-86.0
O=C(N/N=C/c1ccc(O)c2ncccc12)c1cccc(Br)c1	-4.8	-2.9	0.2	51.9*	1.2	-104.6
O=C1c2c(O)ccc(O)c2C(=O)c2c(NCCNCCO)ccc(NCCNCCO)c21	13.3	x	14.5	1.2	17.4	51.1*
Oc1ccccc1/C=N/Nc1cc(N2CCCC2)nc(N2CCCC2)n1	49.0	-1.6	45.3	2.5	14.3	58.4*
COc1cc(/C=C2\SC(=S)N(NC(=O)c3ccccc3O)C2=O)ccc1O	6.2	7.6	-0.8	58.9*	10.3	18.3
Brc1ccc(-c2nnc(-c3cccc(Br)c3)o2)cc1	-4.4	4.6	7.4	1.3	-13.2	-0.6
Cc1ccc(N2CC(C(=O)Nc3ccc(S(=O)(=O)N4CCOCC4)cc3)CC2=O)cc1Cl (stereo not drawn)	-0.2	3.0	-13.7	1.8	5.1	9.4
O=C1CCC(c2ccc3c(c2)CCC3)=NN1	-6.7	35.5	-8.4	0.1	-12.1	12.5
CN(C)c1ccc2nc3ccc(=O)cc-3sc2c1	x	x	x	10.6	x	-4.4
CC1=NN(c2ccccc2)C(=O)/C1=C\c1sccc1C	-2.9	1.2	-6.3	1.0	-5.2	18.4
COc1cc(SC)ccc1C(=O)Nc1cccc(C)n1	-19.4	-9.9	44.5	1.2	27.1	15.4
